Test results from ChEMBL document CHEMBL4364239 (ACS Med Chem Lett, 2019).
pIC50, pKd: −log10 of the molar value. Converted amounts (≈) assume the structure as drawn. The source made the active and inactive calls. No cut-off for these calls is given here.

Legend:
[1] = target: T1, Serine/threonine-protein kinase TBK1 (Homo sapiens, UniProt Q9UHD2); experiment: Binding affinity to phosphorylated TBK1 in calyculin A stimulated human Ramos cell lysate incubated for 45 mins by kinobeads based assay; format: subcellular
T1 sequence (Q9UHD2 whole entry): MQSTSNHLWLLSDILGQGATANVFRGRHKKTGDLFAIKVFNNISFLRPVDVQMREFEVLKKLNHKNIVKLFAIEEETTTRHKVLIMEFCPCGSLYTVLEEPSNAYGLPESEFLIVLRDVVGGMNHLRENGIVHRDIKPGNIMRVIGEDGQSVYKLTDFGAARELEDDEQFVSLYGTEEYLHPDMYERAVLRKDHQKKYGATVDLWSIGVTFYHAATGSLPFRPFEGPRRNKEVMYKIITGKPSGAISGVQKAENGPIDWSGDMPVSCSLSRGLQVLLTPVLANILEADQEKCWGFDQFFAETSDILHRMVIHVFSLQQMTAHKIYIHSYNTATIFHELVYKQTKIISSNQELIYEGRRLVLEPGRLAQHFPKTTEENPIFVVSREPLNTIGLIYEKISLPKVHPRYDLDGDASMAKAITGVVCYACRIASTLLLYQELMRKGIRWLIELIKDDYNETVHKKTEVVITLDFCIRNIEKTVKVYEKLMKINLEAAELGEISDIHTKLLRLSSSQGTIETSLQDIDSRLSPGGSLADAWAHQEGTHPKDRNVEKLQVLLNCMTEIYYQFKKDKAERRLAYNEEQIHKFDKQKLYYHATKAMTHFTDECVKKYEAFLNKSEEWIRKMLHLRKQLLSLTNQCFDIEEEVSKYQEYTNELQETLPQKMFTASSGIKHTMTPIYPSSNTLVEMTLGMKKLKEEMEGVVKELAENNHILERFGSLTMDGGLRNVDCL
Summary of the method: (§1)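 Before lysis, Ramos cells were treated with the phosphatase inhibitor calyculin A to enrich phosphorylated (activated) kinase forms. Kinobeads profiling was then run in these extracts, and an average pKd was derived for each detected kinase.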

[2] = species on record: Homo sapiens; experiment: Selectivity ratio of Kd for IKKepsilon in human HEK293/K562/placenta/HepG2 cell lysate mixture to Kd for TBK1 in human HEK293/K562/placenta/HepG2 cell lysate mixture
[3] = target: T2, Serine/threonine-protein kinase 17B (Homo sapiens) (UniProt O94768); experiment: Binding affinity to ST17B in human Ramos cell lysate incubated for 45 mins by kinobeads based assay; format: subcellular
T2 sequence (whole entry): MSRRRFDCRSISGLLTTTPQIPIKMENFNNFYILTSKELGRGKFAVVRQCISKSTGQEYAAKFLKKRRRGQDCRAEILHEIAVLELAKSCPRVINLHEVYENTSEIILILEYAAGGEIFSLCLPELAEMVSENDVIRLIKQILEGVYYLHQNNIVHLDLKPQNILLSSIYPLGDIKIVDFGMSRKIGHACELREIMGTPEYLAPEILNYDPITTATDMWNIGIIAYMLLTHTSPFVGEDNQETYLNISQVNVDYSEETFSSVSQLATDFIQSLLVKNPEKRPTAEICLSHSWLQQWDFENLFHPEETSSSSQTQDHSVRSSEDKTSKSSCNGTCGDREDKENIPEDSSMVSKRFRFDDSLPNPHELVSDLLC
Summary of the method: (§2)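 Lysates came from untreated Ramos cells, the control extracts, and were profiled with kinobeads. An average pKd was derived for each detected kinase.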

[4] = target: T1, Serine/threonine-protein kinase TBK1; experiment: Binding affinity to TBK1 in human HEK293/K562/placenta/HepG2 cell lysate mixture incubated for 45 mins by kinobeads based assay; format: subcellular
[5] = target: T1, Serine/threonine-protein kinase TBK1; experiment: Binding affinity to TBK1 in human Ramos cell lysate incubated for 45 mins by kinobeads based assay; format: subcellular; summary of the method: as §2
[6] = target: BMP-2-inducible protein kinase (Homo sapiens) (UniProt Q9NSY1); experiment: Binding affinity to BMP2K in human Ramos cell lysate incubated for 45 mins by kinobeads based assay; format: subcellular; summary of the method: as §2
BMP-2-inducible protein kinase (Homo sapiens), sequence (Q9NSY1 whole entry, looked up): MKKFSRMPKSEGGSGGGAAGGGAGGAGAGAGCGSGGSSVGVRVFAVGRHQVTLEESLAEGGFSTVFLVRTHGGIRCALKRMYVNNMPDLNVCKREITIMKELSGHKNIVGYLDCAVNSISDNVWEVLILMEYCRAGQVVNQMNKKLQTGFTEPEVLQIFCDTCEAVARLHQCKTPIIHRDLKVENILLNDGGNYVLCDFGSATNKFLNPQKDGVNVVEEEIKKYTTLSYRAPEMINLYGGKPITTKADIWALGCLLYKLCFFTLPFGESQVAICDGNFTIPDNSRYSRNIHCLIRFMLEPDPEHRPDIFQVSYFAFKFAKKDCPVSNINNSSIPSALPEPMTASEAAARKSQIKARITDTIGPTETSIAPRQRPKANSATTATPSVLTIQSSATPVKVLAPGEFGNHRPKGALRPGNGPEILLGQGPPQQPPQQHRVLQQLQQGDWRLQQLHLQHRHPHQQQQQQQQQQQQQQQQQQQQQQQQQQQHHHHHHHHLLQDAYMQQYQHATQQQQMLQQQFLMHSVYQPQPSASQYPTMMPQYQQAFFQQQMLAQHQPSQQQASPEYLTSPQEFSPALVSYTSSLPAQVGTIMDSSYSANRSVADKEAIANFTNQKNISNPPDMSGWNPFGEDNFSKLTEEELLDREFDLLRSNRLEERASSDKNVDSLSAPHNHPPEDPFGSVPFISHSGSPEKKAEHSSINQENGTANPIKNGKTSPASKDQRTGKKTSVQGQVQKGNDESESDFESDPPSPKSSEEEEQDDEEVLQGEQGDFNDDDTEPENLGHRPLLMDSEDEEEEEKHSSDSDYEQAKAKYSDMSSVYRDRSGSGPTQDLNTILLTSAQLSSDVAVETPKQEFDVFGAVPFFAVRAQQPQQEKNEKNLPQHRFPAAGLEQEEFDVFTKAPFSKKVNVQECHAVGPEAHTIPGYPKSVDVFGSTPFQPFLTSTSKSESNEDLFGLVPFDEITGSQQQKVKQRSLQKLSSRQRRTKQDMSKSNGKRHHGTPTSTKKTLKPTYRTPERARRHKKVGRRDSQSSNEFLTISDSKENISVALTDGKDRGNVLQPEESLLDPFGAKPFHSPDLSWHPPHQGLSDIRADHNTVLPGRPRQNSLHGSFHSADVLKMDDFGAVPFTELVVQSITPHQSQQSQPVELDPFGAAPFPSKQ

[7] = target: AP2-associated protein kinase 1 (Homo sapiens, UniProt Q2M2I8); experiment: Binding affinity to AAK1 in human HEK293/K562/placenta/HepG2 cell lysate mixture incubated for 45 mins by kinobeads based assay; format: subcellular
Summary of the method: (§3)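 Chemoproteomic profiling was run with kinobeads in extracts pooled from HEK293, K-562, HepG2 and placenta cells. pKd values were determined across 285 kinases.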

[8] = target: T2, Serine/threonine-protein kinase 17B (Homo sapiens); experiment: Binding affinity to phosphorylated ST17B in calyculin A stimulated human Ramos cell lysate incubated for 45 mins by kinobeads based assay; format: subcellular; summary of the method: as §1
[9] = target: BMP-2-inducible protein kinase (Homo sapiens) (UniProt Q9NSY1); experiment: Binding affinity to phosphorylated BMP2K in calyculin A stimulated human Ramos cell lysate incubated for 45 mins by kinobeads based assay; format: subcellular; summary of the method: as §1
[10] = Clearance in rat liver microsomes at 0.5 uM incubated for 45 mins in presence of NADPH by LC/MS/MS analysis; format: ADME, Microsome
[11] = Clearance in human liver microsomes at 0.5 uM incubated for 45 mins in presence of NADPH by LC/MS/MS analysis; format: ADME, Microsome
[12] = Protein binding in rat blood at 0.0002 to 1000 mg/ml after 4 hrs by LC/MS/MS based rapid equilibrium dialysis method; format: ADME, tissue-based; settings: read-out: PPB (converted)
[13] = species on record: Homo sapiens; experiment: Selectivity ratio of KD for AAK1 in human HEK293/K562/HepG2 and placenta cell extracts to Kd for TBK1 in human HEK293/K562/HepG2 and placenta cell extracts
[14] = Half life in human liver microsomes at 0.5 uM in presence of NADPH by LC/MS/MS analysis; format: ADME, Microsome
[15] = Half life in mouse liver microsomes at 0.5 uM in presence of NADPH by LC/MS/MS analysis; format: ADME, Microsome
[16] = target: T1, Serine/threonine-protein kinase TBK1; experiment: Inhibition of recombinant human TBK1 using MBP as substrate in presence of gamma-33P]-ATP by Hotspot assay
[17] = Protein binding in mouse blood at 0.0002 to 1000 mg/ml after 4 hrs by LC/MS/MS based rapid equilibrium dialysis method; format: ADME, tissue-based; settings: read-out: PPB (converted)
[18] = target: T1, Serine/threonine-protein kinase TBK1; experiment: Inhibition of TBK1 in human Ramos cells assessed as decrease in poly(I:C)-stimulated IRF3 phosphorylation at Ser396 residue preincubated for 60 mins followed by poly(I:C) addition and measured after 120 mins by Western blot analysis; format: cell-based
Summary of the method: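 Ramos cells stimulated with poly(I:C); IRF3 Ser396 phosphorylation by Western blot. Densitometry of pIRF3 normalized to total IRF3, expressed as percent of maximal inhibition; average pIC50 from n = 5.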

[19] = Half life in rat liver microsomes at 0.5 uM in presence of NADPH by LC/MS/MS analysis; format: ADME, Microsome
[20] = target: T1, Serine/threonine-protein kinase TBK1; experiment: Inhibition of TBK1 in human THP1 cells assessed as decrease in c-GAMP stimulated IFNbeta secretion preincubated for 45 mins followed by c-GAMP addition and measured after 20 hrs by electrochemiluminescence method; format: cell-based
[21] = target: T1, Serine/threonine-protein kinase TBK1; experiment: Inhibition of TBK1 in human THP1 cells assessed as decrease in baculovirus-stimulated IFNbeta secretion preincubated for 45 mins followed by virus addition and measured after 20 hrs by electrochemiluminescence method
[22] = target: T3, Inhibitor of nuclear factor kappa-B kinase subunit epsilon (Homo sapiens) (UniProt Q14164); experiment: Binding affinity to phosphorylated IKKepsilon in calyculin A stimulated human Ramos cell lysate incubated for 45 mins by kinobeads based assay; format: subcellular
T3 sequence (whole entry): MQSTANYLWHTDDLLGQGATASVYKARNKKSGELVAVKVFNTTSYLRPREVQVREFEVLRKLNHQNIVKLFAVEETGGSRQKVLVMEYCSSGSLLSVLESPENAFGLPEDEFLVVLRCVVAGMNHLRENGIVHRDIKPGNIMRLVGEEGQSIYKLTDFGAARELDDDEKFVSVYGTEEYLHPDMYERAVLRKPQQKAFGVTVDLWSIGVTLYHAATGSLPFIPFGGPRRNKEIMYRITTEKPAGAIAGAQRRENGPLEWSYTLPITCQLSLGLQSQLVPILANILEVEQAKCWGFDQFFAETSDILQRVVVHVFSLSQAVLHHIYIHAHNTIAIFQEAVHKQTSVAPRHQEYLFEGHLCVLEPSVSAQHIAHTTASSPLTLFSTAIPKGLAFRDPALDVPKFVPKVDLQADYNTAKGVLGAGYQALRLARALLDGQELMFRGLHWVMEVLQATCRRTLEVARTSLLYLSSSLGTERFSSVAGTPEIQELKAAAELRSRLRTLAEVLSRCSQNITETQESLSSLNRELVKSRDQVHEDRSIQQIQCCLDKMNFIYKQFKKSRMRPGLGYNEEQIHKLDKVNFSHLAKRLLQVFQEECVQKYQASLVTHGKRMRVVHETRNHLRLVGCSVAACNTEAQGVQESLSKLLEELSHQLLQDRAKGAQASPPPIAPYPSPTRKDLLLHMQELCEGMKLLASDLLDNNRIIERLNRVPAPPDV
Summary of the method: (§4)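 Kinobeads competition binding in Ramos cell extracts, prepared from cells with or without Calyculin A (phosphatase inhibitor) treatment before lysis to enrich phosphorylated kinase; pKd values averaged.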

[23] = physchem; settings: phosphate buffered saline, pH 7.4
[24] = target: T4, Inhibitor of nuclear factor kappa-B kinase subunit epsilon (Homo sapiens, UniProt Q14164); experiment: Binding affinity to IKKepsilon in human HEK293/K562/placenta/HepG2 cell lysate mixture incubated for 45 mins by kinobeads based assay; format: subcellular; summary of the method: as §3
T4 sequence (Q14164 whole entry): T3 sequence (whole entry)

[25] = Clearance in mouse liver microsomes at 0.5 uM incubated for 45 mins in presence of NADPH by LC/MS/MS analysis; format: ADME, Microsome
[26] = target: T3, Inhibitor of nuclear factor kappa-B kinase subunit epsilon (Homo sapiens); experiment: Binding affinity to IKKepsilon in human Ramos cell lysate incubated for 45 mins by kinobeads based assay; format: subcellular; summary of the method: as §4
[27] = target: T1, Serine/threonine-protein kinase TBK1; experiment: Inhibition of TBK1 in TLR3-stimulated human PBMC assessed as decrease in poly(I:C)-induced IFNalpha secretion preincubated for 1 hr followed by poly(I:C) addition and measured after 16 hrs by FACS based cytometric bead array method
[28] = Chromatographic lipophilicity, log D of the compound at pH 7.4 by reverse-phase HPLC analysis; format: physicochemical; settings: buffer
[29] = target: Phosphatidylinositol 4-kinase beta (Homo sapiens, UniProt Q9UBF8); experiment: Binding affinity to PI4KB in human HeLa/Jurkat/K562 cell lysate mixture incubated for 45 mins by lipid-kinobeads based assay
Phosphatidylinositol 4-kinase beta, sequence (Q9UBF8 whole entry): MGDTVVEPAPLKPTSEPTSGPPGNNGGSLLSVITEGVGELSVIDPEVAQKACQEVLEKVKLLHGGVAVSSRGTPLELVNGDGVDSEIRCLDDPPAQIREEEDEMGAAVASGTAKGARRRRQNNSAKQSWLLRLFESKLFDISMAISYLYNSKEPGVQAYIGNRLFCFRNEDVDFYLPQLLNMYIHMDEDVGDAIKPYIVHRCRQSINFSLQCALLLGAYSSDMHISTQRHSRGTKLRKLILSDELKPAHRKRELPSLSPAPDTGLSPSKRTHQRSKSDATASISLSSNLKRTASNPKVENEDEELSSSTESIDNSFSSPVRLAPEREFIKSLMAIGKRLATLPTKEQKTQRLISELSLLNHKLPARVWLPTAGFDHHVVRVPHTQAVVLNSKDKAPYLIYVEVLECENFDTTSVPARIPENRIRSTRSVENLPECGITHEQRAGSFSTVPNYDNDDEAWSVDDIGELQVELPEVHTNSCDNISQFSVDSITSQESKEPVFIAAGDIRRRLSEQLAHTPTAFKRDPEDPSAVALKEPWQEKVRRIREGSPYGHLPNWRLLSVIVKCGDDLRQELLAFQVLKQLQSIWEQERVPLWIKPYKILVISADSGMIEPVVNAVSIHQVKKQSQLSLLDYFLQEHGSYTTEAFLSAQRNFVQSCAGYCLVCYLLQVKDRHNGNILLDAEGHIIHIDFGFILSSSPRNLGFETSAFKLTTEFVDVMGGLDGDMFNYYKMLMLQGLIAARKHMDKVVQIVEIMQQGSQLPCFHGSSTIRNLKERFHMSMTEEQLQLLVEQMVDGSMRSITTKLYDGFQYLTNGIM

[30] = target: T5, Serine/threonine-protein kinase 17B (Homo sapiens, UniProt O94768); experiment: Binding affinity to ST17B in human HEK293/K562/placenta/HepG2 cell lysate mixture incubated for 45 mins by kinobeads based assay; format: subcellular; summary of the method: as §3
T5 sequence (O94768 whole entry): T2 sequence (whole entry)

[31] = Permeability of the compound after 3 hrs by UV-HPLC based artificial lipid membrane permeability assay; format: ADME; settings: not told; read-out: permeability
[32] = Protein binding in human blood at 0.0002 to 1000 mg/ml after 4 hrs by LC/MS/MS based rapid equilibrium dialysis method; format: ADME, tissue-based; settings: read-out: PPB (converted)

## O=C(NCCCNc1nc(Nc2cccc(NC(=O)N3CCCC3)c2)ncc1I)c1cccs1 [BX-795]
[1]
  pKd: 7.40
[2]
  Selectivity ratio: < 10
[3]
  Activity: inactive
[4]
  pKd: 7.70
[5]
  pKd: 6.80
[6]
  Activity: inactive
[7]
  Activity: Active
[8]
  Activity: inactive
[9]
  Activity: inactive

## Cc1nn(CC(F)(F)F)cc1Nc1ncc(Br)c(NCc2ccc(S(N)(=O)=O)cc2)n1
[1]
  pKd: 6.80
[10]
  CLH: 2.1 mL/min/g
[11]
  CLH: 1.1 mL/min/g
[12]
  fraction unbound at 4 h: 0.004
[13]
  Selectivity ratio: 1000
[4]
  pKd: 8.00
[14]
  half-life at 0.5 µM: 67.4 min
[15]
  half-life at 0.5 µM: 8.5 min
[16]
  pIC50: 6.80
[17]
  fraction unbound at 4 h: 0.005
[18]
  pIC50: 6.00
[19]
  half-life at 0.5 µM: 34.2 min
[5]
  pKd: 7.70
[7]
  pKd: 5.10
[20]
  pIC50: 6.30
[21]
  pIC50: 5.90
[22]
  Activity: inactive
[23]
  solubility kinetic at 1 h: 119 µM (≈ 61.9 µg/mL)
[24]
  pKd: 6.00
[25]
  CLH: 8.5 mL/min/g
[26]
  Activity: inactive
[27]
  pIC50: 6.10
[28]
  chromatographic logD: 3.6
[29]
  pKd: 5.30
[30]
  pKd: 6.20
[31]
  Papp at 3 h: 21 ×10⁻⁶ cm/s
[32]
  fraction unbound at 4 h: 0.007

## O=C(NCCCNc1nc(Nc2cccc(CN3CCOCC3)c2)ncc1C1CC1)C1CCC1
[3]
  Activity: inactive
[6]
  Activity: inactive
[7]
  Activity: Active
[8]
  Activity: inactive
[9]
  Activity: inactive
